Test results as given in ChEMBL document CHEMBL3616436, “Synthesis, cytotoxicity and antimicrobial activity of thiourea derivatives incorporating 3-(trifluoromethyl)phenyl moiety” (Eur J Med Chem, 2015).
Converted amounts (≈) assume the structure as drawn.

Assays:
[1] = test system: Staphylococcus epidermidis; experiment: Inhibition of biofilm formation in Staphylococcus epidermidis 151/04 after 24 hrs using MTT staining by spectrophotometer analysis; assay type: functional, organism-based; settings: 151/04, 24 h
[2] = test system: Staphylococcus epidermidis; experiment: Inhibition of biofilm formation in Staphylococcus epidermidis ATCC 35984 at 8 ug/ml after 24 hrs using MTT staining by spectrophotometer analysis; assay type: functional; settings: ATCC 35984, 24 h
Procedure, shortened: (§1)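 Methicillin-resistant hospital isolates or ATCC strains of S. epidermidis were grown overnight in tryptone soy broth with 0.5% glucose. Inoculum of 10^7 CFU/mL was mixed 1:1 with compound in TSB-glucose and incubated 24 h at 37 °C. Non-adherent cells were washed off with PBS, and wells were stained with MTT (0.5% in PBS) for 2 h at 37 °C. Stain was solubilized in DMSO/glycine buffer and read at A554. Inhibition is relative to drug-free control; quadruplicates.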

[3] = Cytotoxicity against human HaCaT cells assessed as cell viability at 16 uM after 24 hrs by MTT assay relative to control; assay type: cell-based; settings: read-out: Activity
Procedure, shortened: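 HaCaT keratinocytes, 2.5x10^4 cells/well, in DMEM with 2% FBS, exposed 24 h to 16 µM compound, then 2 h with 0.5 mg/ml MTT; formazan dissolved in 0.04 M HCl/isopropanol, A570; viability as % of untreated control absorbance; three independent experiments in triplicate.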

[4] = test system: Staphylococcus epidermidis; experiment: Inhibition of biofilm formation in Staphylococcus epidermidis 31/04 at 8 ug/ml after 24 hrs using MTT staining by spectrophotometer analysis; assay type: functional; settings: 31/04, 24 h; procedure, shortened: as §1
[5] = test system: Staphylococcus epidermidis; experiment: Inhibition of biofilm formation in Staphylococcus epidermidis 24/04 at 8 ug/ml after 24 hrs using MTT staining by spectrophotometer analysis; assay type: functional; settings: 24/04, 24 h
[6] = test system: Staphylococcus epidermidis; experiment: Inhibition of biofilm formation in Staphylococcus epidermidis 23/04 at 8 ug/ml after 24 hrs using MTT staining by spectrophotometer analysis; assay type: functional; settings: 23/04, 24 h
[7] = test system: Staphylococcus epidermidis; experiment: Inhibition of biofilm formation in Staphylococcus epidermidis 62/04 at 8 ug/ml after 24 hrs using MTT staining by spectrophotometer analysis; assay type: functional; settings: 62/04, 24 h; procedure, shortened: as §1
[8] = test system: Staphylococcus epidermidis; experiment: Inhibition of biofilm formation in Staphylococcus epidermidis ATCC 12228 at 8 ug/ml after 24 hrs using MTT staining by spectrophotometer analysis; assay type: functional; settings: ATCC 12228, 24 h; procedure, shortened: as §1

| Structure (SMILES) | IC50 [1] [µg/mL] | inhibition at 8 µg/mL [2] [%] | viability at 24 h, 16 µM [3] [%] | inhibition at 8 µg/mL [4] [%] | inhibition at 8 µg/mL [5] [%] | inhibition at 8 µg/mL [6] [%] | inhibition at 8 µg/mL [7] [%] | inhibition at 8 µg/mL [8] [%] |
| --- | --- | --- | --- | --- | --- | --- | --- | --- |
| O=C(O)c1cn(C2CC2)c2cc(N3CCNCC3)c(F)cc2c1=O [CIPROFLOXACIN] | 13.1 (≈ 39.5 µM) |  |  |  |  |  |  |  |
| Fc1ccc(NC(=S)Nc2cccc(C(F)(F)F)c2)cc1Cl |  | 40 | 89.8 | 40 | 40 | 40 | 40 | 40 |
| FC(F)(F)c1cccc(NC(=S)Nc2cccc(Br)c2)c1 | 2.34 (≈ 6.24 µM) |  | 91 | 70 | 70 | 70 | 80 |  |
